Measured values from ChEMBL document CHEMBL1177643, “Synthesis, DNA-binding ability and anticancer activity of benzothiazole/benzoxazole-pyrrolo[2,1-c][1,4]benzodiazepine conjugates” (Bioorg Med Chem, 2010).

Tests used:
A-375 [1] = test: Cell cycle arrest in human A375 cells assessed as accumulation at G2/M phase at 2 uM after 24 hrs using propidium iodide staining by flow cytometry; assay type: functional
In short: (§1)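 A375 cells (5×10^5) grown 24 h, then exposed to compound 24 h (DMSO control). Trypsin–EDTA harvest, fixed in ice-cold 70% ethanol at 4 °C 30 min, RNase A 37 °C 30 min, propidium iodide staining. DNA content measured by flow cytometry on 20,000 events, gated as sub-G1/G0, G1, S and G2/M.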

HOP-92 = test: Growth inhibition of human HOP92 cells after 48 hrs by sulforhodamine B assay; assay type: functional; conditions: HOP-92, 48 h
In short: (§2)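 Panel of 60 human cancer cell lines; for each compound, dose–response curves per cell line measured at a minimum of five concentrations at 10-fold dilutions. Cells exposed continuously to drug for 48 h, and growth was read out by sulforhodamine B staining.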

CCRF-CEM = test: Growth inhibition of human CCRF-CEM cells after 48 hrs by sulforhodamine B assay; assay type: functional
In short: (§3)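 Dose–response in each cell line over at least five concentrations at 10-fold dilutions, with 48 h continuous exposure and sulforhodamine B read-out.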

SK-MEL-28 = test: Growth inhibition of human SK-MEL-28 cells after 48 hrs by sulforhodamine B assay; assay type: functional; conditions: SK-MEL-28, 48 h; in short: as §2
Malme-3M = test: Growth inhibition of human MALME-3M cells after 48 hrs by sulforhodamine B assay; assay type: functional; in short: as §2
HCT-15 = test: Growth inhibition of human HCT15 cells after 48 hrs by sulforhodamine B assay; assay type: functional; conditions: HCT-15, 48 h; in short: as §2
UACC-62 = test: Growth inhibition of human UACC62 cells after 48 hrs by sulforhodamine B assay; assay type: functional; conditions: UACC-62, 48 h; in short: as §2
SF-268 = test: Growth inhibition of human SF268 cells after 48 hrs by sulforhodamine B assay; assay type: functional; conditions: SF-268, 48 h; in short: as §2
SNB-19 = test: Growth inhibition of human SNB19 cells after 48 hrs by sulforhodamine B assay; assay type: functional; conditions: SNB-19, 48 h; in short: as §2
T47D = test: Growth inhibition of human T47D cells after 48 hrs by sulforhodamine B assay; assay type: functional; in short: as §2
NCI-H522 = test: Growth inhibition of human NCI-H522 cells after 48 hrs by sulforhodamine B assay; assay type: functional; conditions: NCI-H522, 48 h; in short: as §2
KM12 = test: Growth inhibition of human KM12 cells after 48 hrs by sulforhodamine B assay; assay type: functional; conditions: KM12, 48 h; in short: as §2
SN12C = test: Growth inhibition of human SN12C cells after 48 hrs by sulforhodamine B assay; assay type: functional; in short: as §2
BT-549 = test: Growth inhibition of human BT549 cells after 48 hrs by sulforhodamine B assay; assay type: functional; conditions: BT-549, 48 h; in short: as §3
EKVX = test: Growth inhibition of human EKVX cells after 48 hrs by sulforhodamine B assay; assay type: functional; in short: as §3
CAKI-1 = test: Growth inhibition of human Caki1 cells after 48 hrs by sulforhodamine B assay; assay type: functional; conditions: CAKI-1, 48 h; in short: as §3
UO-31 = test: Growth inhibition of human UO31 cells after 48 hrs by sulforhodamine B assay; assay type: functional; conditions: UO-31, 48 h; in short: as §2
A-375 [2] = test: Cell cycle arrest in human A375 cells assessed as accumulation at S phase at 2 uM after 24 hrs using propidium iodide staining by flow cytometry; assay type: functional; in short: as §1
ACHN = test: Growth inhibition of human ACHN cells after 48 hrs by sulforhodamine B assay; assay type: functional; in short: as §3
SR = test: Growth inhibition of human SR cells after 48 hrs by sulforhodamine B assay; assay type: functional; in short: as §2
COLO 205 = test: Growth inhibition of human COLO205 cells after 48 hrs by sulforhodamine B assay; assay type: functional; conditions: COLO 205, 48 h; in short: as §3
Calf thymus DNA = test: Binding affinity to calf thymus duplex-form DNA assessed as melting temperature at 1:5 compound/DNA ratio after 18 hrs; assay type: nucleic-acid assay; conditions: Bos taurus
SF-295 = test: Growth inhibition of human SF295 cells after 48 hrs by sulforhodamine B assay; assay type: functional; conditions: SF-295, 48 h; in short: as §2
HT-29 = test: Growth inhibition of human HT-29 cells after 48 hrs by sulforhodamine B assay; assay type: functional; conditions: HT-29, 48 h; in short: as §2
MDA-MB-231 = test: Growth inhibition of human MDA-MB-231 cells after 48 hrs by sulforhodamine B assay; assay type: functional; conditions: MDA-MB-231, 48 h; in short: as §2
786-0 = test: Growth inhibition of human 786-0 cells after 48 hrs by sulforhodamine B assay; assay type: functional; conditions: 786-0, 48 h; in short: as §3
NCI/ADR-RES = test: Growth inhibition of human NCI/ADR-RES cells after 48 hrs by sulforhodamine B assay; assay type: functional; in short: as §2
U-251 = test: Growth inhibition of human U251 cells after 48 hrs by sulforhodamine B assay; assay type: functional; conditions: U-251, 48 h; in short: as §2
HCT-116 = test: Growth inhibition of human HCT116 cells after 48 hrs by sulforhodamine B assay; assay type: functional; conditions: HCT-116, 48 h; in short: as §2
A498 = test: Growth inhibition of human A498 cells after 48 hrs by sulforhodamine B assay; assay type: functional; conditions: A498, 48 h; in short: as §3
PC-3 = test: Growth inhibition of human PC3 cells after 48 hrs by sulforhodamine B assay; assay type: functional; conditions: PC-3, 48 h; in short: as §2
A-375 [3] = test: Cell cycle arrest in human A375 cells assessed as accumulation at G0/G1 phase at 2 uM after 24 hrs using propidium iodide staining by flow cytometry; assay type: functional; in short: as §1
HL-60 = test: Growth inhibition of human HL-60(TB) cells after 48 hrs by sulforhodamine B assay; assay type: functional; conditions: HL-60, 48 h; in short: as §2
SK-MEL-5 = test: Growth inhibition of human SK-MEL-5 cells after 48 hrs by sulforhodamine B assay; assay type: functional; conditions: SK-MEL-5, 48 h; in short: as §2
OVCAR-3 = test: Growth inhibition of human OVCAR-3 cells after 48 hrs by sulforhodamine B assay; assay type: functional; conditions: OVCAR-3, 48 h; in short: as §2
OVCAR-8 = test: Growth inhibition of human OVCAR8 cells after 48 hrs by sulforhodamine B assay; assay type: functional; conditions: OVCAR-8, 48 h; in short: as §2
IGROV-1 = test: Growth inhibition of human IGROV1 cells after 48 hrs by sulforhodamine B assay; assay type: functional; conditions: IGROV-1, 48 h; in short: as §2
MCF7 = test: Growth inhibition of human MCF7 cells after 48 hrs by sulforhodamine B assay; assay type: functional; conditions: MCF7, 48 h; in short: as §2
SK-MEL-2 = test: Growth inhibition of human SK-MEL-2 cells after 48 hrs by sulforhodamine B assay; assay type: functional; conditions: SK-MEL-2, 48 h; in short: as §2
OVCAR-4 = test: Growth inhibition of human OVCAR4 cells after 48 hrs by sulforhodamine B assay; assay type: functional; conditions: OVCAR-4, 48 h; in short: as §2
Hs-578T = test: Growth inhibition of human Hs 578T cells after 48 hrs by sulforhodamine B assay; assay type: functional; in short: as §2
A-375 [4] = test: Cell cycle arrest in human A375 cells assessed as accumulation at G1 phase at 2 uM after 24 hrs using propidium iodide staining by flow cytometry; assay type: functional; in short: as §1
NCI-H322M = test: Growth inhibition of human NCI-H322M cells after 48 hrs by sulforhodamine B assay; assay type: functional; in short: as §2
SF-539 = test: Growth inhibition of human SF539 cells after 48 hrs by sulforhodamine B assay; assay type: functional; conditions: SF-539, 48 h; in short: as §2
M14 = test: Growth inhibition of human M14 cells after 48 hrs by sulforhodamine B assay; assay type: functional; conditions: M14, 48 h; in short: as §2

**Q.** Which results are given for COc1cc(-c2nc3ccccc3s2)ccc1OCCCCOc1cc2c(cc1OC)C(=O)N1CCC[C@H]1C=N2?
**A.** Activity (A-375 [1]): 4.45%; GI50 (HOP-92): 263 nM; GI50 (CCRF-CEM): 339 nM; GI50 (SK-MEL-28): 2140 nM; GI50 (Malme-3M): 1550 nM; GI50 (HCT-15): 1320 nM; GI50 (UACC-62): 1120 nM; GI50 (SF-268): 1230 nM; GI50 (SNB-19): 1620 nM; GI50 (T47D): 257 nM; GI50 (NCI-H522): 550 nM; GI50 (KM12): 1020 nM; GI50 (SN12C): 955 nM; GI50 (BT-549): 282 nM; GI50 (EKVX): 1740 nM; GI50 (CAKI-1): 575 nM; GI50 (UO-31): 1230 nM; Activity (A-375 [2]): 5%; GI50 (ACHN): 776 nM; GI50 (SR): 295 nM; GI50 (COLO 205): 692 nM; ΔTm (Calf thymus DNA): 0.5 °C; GI50 (SF-295): 1910 nM; GI50 (HT-29): 537 nM; GI50 (MDA-MB-231): 525 nM; GI50 (786-0): 891 nM; GI50 (NCI/ADR-RES): 1910 nM; GI50 (U-251): 417 nM; GI50 (HCT-116): 525 nM; GI50 (A498): 1620 nM; GI50 (PC-3): 407 nM; Activity (A-375 [3]): 90.55%; GI50 (HL-60): 513 nM; GI50 (SK-MEL-5): 407 nM; GI50 (OVCAR-3): 724 nM; GI50 (OVCAR-8): 1780 nM; GI50 (IGROV-1): 3090 nM; GI50 (MCF7): 407 nM; GI50 (SK-MEL-2): 1230 nM; GI50 (OVCAR-4): 1620 nM; GI50 (Hs-578T): 1020 nM; Activity (A-375 [4]): 69.69%; GI50 (NCI-H322M): 2570 nM; GI50 (SF-539): 537 nM; GI50 (M14): 1230 nM

**Q.** What does the source list for COc1cc(-c2nc3ccccc3s2)ccc1OCCCCCOc1cc2c(cc1OC)C(=O)N1CCC[C@H]1C=N2?
**A.** Activity (A-375 [1]): 3.1%; GI50 (HOP-92): 44.7 nM; GI50 (CCRF-CEM): 21.9 nM; GI50 (SK-MEL-28): 331 nM; GI50 (Malme-3M): 145 nM; GI50 (HCT-15): 224 nM; GI50 (UACC-62): 81.3 nM; GI50 (SF-268): 347 nM; GI50 (SNB-19): 219 nM; GI50 (T47D): 14.1 nM; GI50 (NCI-H522): 41.7 nM; GI50 (KM12): 166 nM; GI50 (SN12C): 200 nM; GI50 (BT-549): 21.9 nM; GI50 (EKVX): 204 nM; GI50 (CAKI-1): 117 nM; GI50 (UO-31): 200 nM; Activity (A-375 [2]): 3.11%; GI50 (ACHN): 53.7 nM; GI50 (SR): 17.4 nM; GI50 (COLO 205): 60.3 nM; ΔTm (Calf thymus DNA): 6.3 °C; GI50 (SF-295): 67.6 nM; GI50 (HT-29): 40.7 nM; GI50 (MDA-MB-231): 89.1 nM; GI50 (786-0): 27.5 nM; GI50 (NCI/ADR-RES): 269 nM; GI50 (U-251): 33.9 nM; GI50 (HCT-116): 38.9 nM; GI50 (A498): 174 nM; GI50 (PC-3): 41.7 nM; Activity (A-375 [3]): 93.79%; GI50 (HL-60): 33.1 nM; GI50 (SK-MEL-5): 24.6 nM; GI50 (OVCAR-3): 97.7 nM; GI50 (OVCAR-8): 141 nM; GI50 (IGROV-1): 347 nM; GI50 (MCF7): 19.1 nM; GI50 (SK-MEL-2): 178 nM; GI50 (OVCAR-4): 288 nM; GI50 (Hs-578T): 141 nM; Activity (A-375 [4]): 67.04%; GI50 (NCI-H322M): 302 nM; GI50 (SF-539): 39.8 nM; GI50 (M14): 39.8 nM
